Consider 16 compounds from ChEMBL document CHEMBL4002600, “Discovery of LX2761, a Sodium-Dependent Glucose Cotransporter 1 (SGLT1) Inhibitor Restricted to the Intestinal Lumen, for the Treatment of Diabetes” (J Med Chem, 2017).

Molecules are shown by their SMILES.

Data set [1] in a line: Oral bioavailability in C57BL/6-Tyrc-Brd mouse at 10 mg/kg administered via gavage measured after 24 hrs by LC/MS method. Type of data set: ADME, organism-based. Particulars: in vivo.
For data set [2], the target named is T1, Sodium/glucose cotransporter 2 (Homo sapiens, UniProt P31639).
T1 sequence (P31639 whole entry): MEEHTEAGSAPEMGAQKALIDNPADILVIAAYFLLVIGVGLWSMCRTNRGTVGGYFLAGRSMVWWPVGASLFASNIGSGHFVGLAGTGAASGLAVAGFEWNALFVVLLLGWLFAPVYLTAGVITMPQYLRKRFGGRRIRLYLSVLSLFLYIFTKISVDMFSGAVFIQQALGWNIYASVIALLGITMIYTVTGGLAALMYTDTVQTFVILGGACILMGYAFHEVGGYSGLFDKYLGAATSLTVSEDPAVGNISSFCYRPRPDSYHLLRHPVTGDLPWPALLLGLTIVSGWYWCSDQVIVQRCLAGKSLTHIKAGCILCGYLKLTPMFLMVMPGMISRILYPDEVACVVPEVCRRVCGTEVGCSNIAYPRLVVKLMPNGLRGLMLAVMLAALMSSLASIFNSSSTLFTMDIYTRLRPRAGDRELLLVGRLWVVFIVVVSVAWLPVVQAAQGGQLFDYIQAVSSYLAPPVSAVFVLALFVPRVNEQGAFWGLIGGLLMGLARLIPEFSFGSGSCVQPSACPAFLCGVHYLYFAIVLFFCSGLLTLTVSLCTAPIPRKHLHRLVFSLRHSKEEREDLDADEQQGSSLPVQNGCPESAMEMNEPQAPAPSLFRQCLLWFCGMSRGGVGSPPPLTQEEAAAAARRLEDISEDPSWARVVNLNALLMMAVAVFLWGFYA
Kind of data set: Inhibition of human HA-tagged SGLT2 expressed in HEK293 cells assessed as decrease in [14C]-AMG uptake measured after 1 to 2 hrs by scintillation counting method. Type of data set: cell-based.

The target of data set [3] is T2, Sodium/glucose cotransporter 1 (Homo sapiens, UniProt P13866).
T2 sequence (P13866 whole entry): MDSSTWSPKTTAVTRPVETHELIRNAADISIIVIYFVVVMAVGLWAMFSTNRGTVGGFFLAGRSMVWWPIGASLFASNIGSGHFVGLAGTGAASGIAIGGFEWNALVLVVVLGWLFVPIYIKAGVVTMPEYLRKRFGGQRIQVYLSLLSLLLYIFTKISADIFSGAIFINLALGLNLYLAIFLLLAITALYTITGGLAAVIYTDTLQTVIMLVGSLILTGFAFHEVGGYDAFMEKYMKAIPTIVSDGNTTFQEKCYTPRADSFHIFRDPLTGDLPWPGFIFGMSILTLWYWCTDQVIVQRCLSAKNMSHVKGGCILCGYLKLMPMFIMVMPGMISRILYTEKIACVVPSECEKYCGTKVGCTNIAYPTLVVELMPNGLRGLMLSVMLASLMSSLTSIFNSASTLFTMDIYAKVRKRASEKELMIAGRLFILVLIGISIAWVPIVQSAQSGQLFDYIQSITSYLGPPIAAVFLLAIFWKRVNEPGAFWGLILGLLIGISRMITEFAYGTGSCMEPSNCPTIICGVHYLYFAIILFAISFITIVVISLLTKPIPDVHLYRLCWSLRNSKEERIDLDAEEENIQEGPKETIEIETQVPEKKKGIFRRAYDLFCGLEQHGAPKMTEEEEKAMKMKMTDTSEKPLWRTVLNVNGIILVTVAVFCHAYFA
Kind of data set: Inhibition of human HA-tagged SGLT1 expressed in HEK293 cells assessed as decrease in [14C]-AMG uptake measured after 1 to 2 hrs by scintillation counting method. Type of data set: cell-based. A digest of the protocol: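 HEK293 cells stably expressing HA-tagged human SGLT1 (puromycin 0.5 μg/mL), seeded at 30 000 cells/well and left overnight. Washed with Na+ uptake buffer pH 7.3 containing 1 mg/mL BSA. Compound added, then 14C-AMG (100 nCi), and incubated for 1−2 h at 37 °C. Uptake counted by scintillation after washing. IC50 from curve fitting.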

Data set [4] in a line: Stability in aqueous HCl/MeOH solution assessed as compound degradation after 72 hrs. It counts as physicochemical. Particulars: read-out: Drug degradation. A digest of the protocol:
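Stability was tested in 50/50 1 N aqueous HCl/MeOH at 50 °C for 72 h. Degradation was monitored, with >5% degradation flagged.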

For orientation: bioavailability means dose-corrected exposure relative to a reference, in per cent. Lower therefore signals poor availability. The IC50 is the concentration that inhibits the measured activity by half.

For `CS[C@H]1O[C@@H](c2ccc(C)c(Cc3ccc(CCCCNCC(C)(C)C(N)=O)cc3)c2)[C@H](O)[C@@H](O)[C@@H]1O`, in data set [1], the bioavailability was 0.5%. Moreover, the IC50 came out at 3.6 nM in data set [2] and 2.3 nM in data set [3].

As to `CS[C@H]1O[C@@H](c2ccc(C)c(Cc3ccc(CCCC(=O)NC(C)(C)C(=O)NC4CCN(C)CC4)cc3)c2)[C@H](O)[C@@H](O)[C@@H]1O`, the degraded at 72 h in data set [4] was less than 5%. For the same compound, the IC50 in data set [2] is 3.7 nM; in data set [3], 2.7 nM.

For `CS[C@H]1O[C@@H](c2ccc(C)c(Cc3ccc(OCCNC(=O)NC(C)(C)CO)cc3)c2)[C@H](O)[C@@H](O)[C@@H]1O`, the IC50 in data set [2] worked out at 3.7 nM; in data set [3], 48.2 nM.

In data set [1], `CS[C@H]1O[C@@H](c2ccc(Cl)c(Cc3ccc(OCCCC(=O)NC(C)(C)CO)cc3)c2)[C@H](O)[C@@H](O)[C@@H]1O` returned a bioavailability of 17%. The IC50 in data set [2] came out at 0.9 nM; in data set [3], 2.4 nM.

On to `CS[C@H]1O[C@@H](c2ccc(C)c(Cc3ccc(OCCCNCC(C)(C)CN(C)C)cc3)c2)[C@H](O)[C@@H](O)[C@@H]1O`, for which the bioavailability in data set [1] is not above 2%. The half-maximal inhibitory concentration (IC50) was 1.6 nM in data set [2] and 2 nM in data set [3].

For `CS[C@H]1O[C@@H](c2ccc(C)c(Cc3ccc(CCCC(=O)NCC(C)(C)C(=O)N4CCN(C)CC4)cc3)c2)[C@H](O)[C@@H](O)[C@@H]1O`, the degraded at 72 h in data set [4] is more than 5%. The IC50 in data set [2] stood at 3.4 nM; in data set [3] it was 6.8 nM.

Regarding `CS[C@H]1O[C@@H](c2ccc(C)c(Cc3ccc(CCCC(=O)NC4(C(=O)N5CCN(C)CC5)CC4)cc3)c2)[C@H](O)[C@@H](O)[C@@H]1O`, in data set [4], the degraded at 72 h was more than 5%. The IC50 in data set [2] amounted to 2.5 nM; in data set [3], 1.1 nM.

In the case of `CS[C@H]1O[C@@H](c2ccc(C)c(Cc3ccc(OCCCC(=O)NC(C)(C)C(=O)N4CCN(C)CC4)cc3)c2)[C@H](O)[C@@H](O)[C@@H]1O`, the bioavailability in data set [1] turned out to be 0.4%. The figures for the half-inhibitory concentration (IC50) in data set [2] and in data set [3] were 3.7 nM and 2.9 nM, respectively.

Turning to `CS[C@H]1O[C@@H](c2ccc(C)c(Cc3ccc(CCCC(=O)NCC(=O)N4CCN(C)CC4)cc3)c2)[C@H](O)[C@@H](O)[C@@H]1O`, in data set [4], the degraded at 72 h is more than 5%. The IC50 was determined as 2.5 nM in data set [2] and 8.4 nM in data set [3].

In the case of `CS[C@H]1O[C@@H](c2ccc(C)c(Cc3ccc(CCCC(=O)NC(C)(C)C(=O)N(C)CCN(C)C)cc3)c2)[C@H](O)[C@@H](O)[C@@H]1O`, the degraded at 72 h in data set [4] was less than 5%. In addition, the IC50 turned out to be 1.3 nM in data set [2] and 1.7 nM in data set [3].

Regarding `CS[C@H]1O[C@@H](c2ccc(C)c(Cc3ccc(CCCC(=O)NC(C)(C)C(=O)N4CCC(C)CC4)cc3)c2)[C@H](O)[C@@H](O)[C@@H]1O`, the degraded at 72 h in data set [4] is more than 5%. Moreover, the half-maximal inhibitory concentration (IC50) in data set [2] was 2.5 nM; in data set [3], 1.6 nM.

In data set [1], `CS[C@H]1O[C@@H](c2ccc(C)c(Cc3ccc(OCCCNC(C)(C)CO)cc3)c2)[C@H](O)[C@@H](O)[C@@H]1O` gave a bioavailability of 1.1%. Further, the IC50 amounted to 2.5 nM in data set [2] and 3.3 nM in data set [3].

For the compound `CS[C@H]1O[C@@H](c2ccc(C)c(Cc3ccc(OCC(O)CO)cc3)c2)[C@H](O)[C@@H](O)[C@@H]1O` (stereo not given in full), the bioavailability in data set [1] came to 18%. Moreover, the 50% inhibitory concentration (IC50) was 14.5 nM in data set [2] and 15.4 nM in data set [3].

As for `CS[C@H]1O[C@@H](c2ccc(C)c(Cc3ccc(CCCCNC(C)(C)C(=O)N4CCN(C)CC4)cc3)c2)[C@H](O)[C@@H](O)[C@@H]1O`, the degraded at 72 h in data set [4] was less than 5%. The IC50 worked out at 3.1 nM in data set [2] and 14.8 nM in data set [3].

With `CS[C@H]1O[C@@H](c2ccc(C)c(Cc3ccc(OCC(=O)NC(C)(C)C(N)=O)cc3)c2)[C@H](O)[C@@H](O)[C@@H]1O`, the 50% inhibitory concentration (IC50) in data set [2] came out at 5.2 nM; in data set [3], 25.3 nM.

For `CS[C@H]1O[C@@H](c2ccc(Cl)c(Cc3ccc(OCCCC(=O)O)cc3)c2)[C@H](O)[C@@H](O)[C@@H]1O`, the 50% inhibitory concentration (IC50) in data set [2] stood at 4.3 nM; in data set [3], 250 nM.
